Test results published in ChEMBL document CHEMBL1148382, “Synthesis and structure-activity relationship for a novel class of potent and selective carbamoyl-triazole based inhibitors of hormone sensitive lipase” (J Med Chem, 2004).
pIC50: −log10 of the molar value.

Experiments:
Cholinesterase = Cholinesterase (Homo sapiens, UniProt P06276); test: Inhibitory concentration against butyrylcholinesterase.
Hormone-sensitive lipase = target: T1, Hormone-sensitive lipase (Homo sapiens, UniProt Q05469); test: Inhibition of hormone sensitive lipase (HSL).
T1 sequence (Q05469 whole entry): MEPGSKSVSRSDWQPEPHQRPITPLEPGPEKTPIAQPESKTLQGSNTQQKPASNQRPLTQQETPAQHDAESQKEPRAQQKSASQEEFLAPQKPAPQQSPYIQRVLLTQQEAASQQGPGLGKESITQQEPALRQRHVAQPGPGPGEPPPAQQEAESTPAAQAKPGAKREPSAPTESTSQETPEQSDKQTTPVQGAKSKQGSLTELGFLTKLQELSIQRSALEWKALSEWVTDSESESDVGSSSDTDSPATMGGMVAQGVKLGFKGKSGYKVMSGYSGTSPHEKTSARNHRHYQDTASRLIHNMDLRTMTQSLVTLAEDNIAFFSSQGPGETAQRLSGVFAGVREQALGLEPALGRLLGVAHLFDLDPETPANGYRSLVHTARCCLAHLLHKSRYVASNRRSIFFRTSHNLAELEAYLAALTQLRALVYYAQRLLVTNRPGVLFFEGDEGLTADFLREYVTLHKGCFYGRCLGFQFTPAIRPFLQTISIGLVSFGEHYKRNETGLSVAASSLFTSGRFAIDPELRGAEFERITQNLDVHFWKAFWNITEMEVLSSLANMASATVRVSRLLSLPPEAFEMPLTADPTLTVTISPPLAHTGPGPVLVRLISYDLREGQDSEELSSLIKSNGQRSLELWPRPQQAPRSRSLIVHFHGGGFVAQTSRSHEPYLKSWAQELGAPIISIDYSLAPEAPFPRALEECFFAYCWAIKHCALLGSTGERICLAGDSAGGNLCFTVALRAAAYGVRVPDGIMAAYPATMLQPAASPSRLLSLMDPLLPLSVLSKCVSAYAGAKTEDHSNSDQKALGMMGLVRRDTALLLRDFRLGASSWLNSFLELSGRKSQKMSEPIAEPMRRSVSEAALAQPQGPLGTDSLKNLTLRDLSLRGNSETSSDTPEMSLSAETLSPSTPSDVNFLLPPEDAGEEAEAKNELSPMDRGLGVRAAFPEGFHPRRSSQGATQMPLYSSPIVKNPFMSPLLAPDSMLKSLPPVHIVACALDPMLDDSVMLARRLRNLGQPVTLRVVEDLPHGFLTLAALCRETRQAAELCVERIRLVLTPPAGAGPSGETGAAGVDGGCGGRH

Acetylcholinesterase [1] = target: T2, Acetylcholinesterase (Homo sapiens, UniProt P22303); test: Inhibitory concentration against acetylcholinesterase
T2 sequence (P22303 whole entry): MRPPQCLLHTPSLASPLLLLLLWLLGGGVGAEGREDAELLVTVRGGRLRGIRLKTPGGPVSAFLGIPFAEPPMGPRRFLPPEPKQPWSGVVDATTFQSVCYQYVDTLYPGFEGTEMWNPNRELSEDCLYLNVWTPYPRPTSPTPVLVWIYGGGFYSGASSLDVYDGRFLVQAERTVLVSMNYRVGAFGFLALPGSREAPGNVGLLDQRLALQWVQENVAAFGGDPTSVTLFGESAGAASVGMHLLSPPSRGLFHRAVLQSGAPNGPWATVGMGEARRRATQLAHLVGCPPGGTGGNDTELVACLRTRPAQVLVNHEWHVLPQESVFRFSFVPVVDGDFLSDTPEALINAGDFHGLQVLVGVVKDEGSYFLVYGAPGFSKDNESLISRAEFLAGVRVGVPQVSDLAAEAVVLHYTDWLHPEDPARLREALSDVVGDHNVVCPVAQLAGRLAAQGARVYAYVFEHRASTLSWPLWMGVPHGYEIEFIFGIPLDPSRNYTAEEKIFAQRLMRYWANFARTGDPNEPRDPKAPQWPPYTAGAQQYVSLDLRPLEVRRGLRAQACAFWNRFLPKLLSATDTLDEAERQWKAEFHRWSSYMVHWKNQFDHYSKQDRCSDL

Acetylcholinesterase [2] = target: T2, Acetylcholinesterase; test: Inhibitory concentration against acetylcholinesterase; non classical inhibitor, maximum HSL inhibition of […]%
[3] = target: T3, Hepatic triacylglycerol lipase (Homo sapiens, UniProt P11150); test: Compound was tested to inhibit hepatic lipase (HL)
T3 sequence (P11150 whole entry): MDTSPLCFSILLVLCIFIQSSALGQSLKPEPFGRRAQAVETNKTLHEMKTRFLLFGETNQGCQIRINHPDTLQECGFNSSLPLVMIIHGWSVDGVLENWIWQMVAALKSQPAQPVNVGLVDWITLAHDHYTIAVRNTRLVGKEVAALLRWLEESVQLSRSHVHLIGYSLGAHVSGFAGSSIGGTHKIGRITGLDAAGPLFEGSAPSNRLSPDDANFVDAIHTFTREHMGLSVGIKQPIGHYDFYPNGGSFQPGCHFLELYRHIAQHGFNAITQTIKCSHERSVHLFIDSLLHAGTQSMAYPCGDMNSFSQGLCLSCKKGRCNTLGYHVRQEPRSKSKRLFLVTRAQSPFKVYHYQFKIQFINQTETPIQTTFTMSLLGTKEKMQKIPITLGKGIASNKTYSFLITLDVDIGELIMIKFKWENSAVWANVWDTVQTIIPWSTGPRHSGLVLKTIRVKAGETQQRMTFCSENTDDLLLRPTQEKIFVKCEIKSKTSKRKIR
How it was run: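 Emulsion assay with a fluorochrome (NBD)-labeled triacylglyceride in phosphatidylcholine/phosphatidylinositol 3:1 micelles, diluted in PED-BSA buffer pH 7.0. HL (1 μg/mL) and inhibitor in DOC buffer (10 mM TRIS-HCl pH 8.5, 5 mM deoxycholate) preincubated 70 min at 25 °C, then added with NaCl and TRIS pH 8.5. Fluorescence (ex 450/em 545 nm) read at 0 and 120 min, 37 °C. Inhibitor top concentration 100 μM, six 5-fold dilutions, duplicates; sigmoidal variable-slope IC50 fit.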

[4] = target: T4, Pancreatic triacylglycerol lipase (Homo sapiens, UniProt P16233); test: Compound was tested to inhibit pancreatic lipase (PL)
T4 sequence (P16233 whole entry): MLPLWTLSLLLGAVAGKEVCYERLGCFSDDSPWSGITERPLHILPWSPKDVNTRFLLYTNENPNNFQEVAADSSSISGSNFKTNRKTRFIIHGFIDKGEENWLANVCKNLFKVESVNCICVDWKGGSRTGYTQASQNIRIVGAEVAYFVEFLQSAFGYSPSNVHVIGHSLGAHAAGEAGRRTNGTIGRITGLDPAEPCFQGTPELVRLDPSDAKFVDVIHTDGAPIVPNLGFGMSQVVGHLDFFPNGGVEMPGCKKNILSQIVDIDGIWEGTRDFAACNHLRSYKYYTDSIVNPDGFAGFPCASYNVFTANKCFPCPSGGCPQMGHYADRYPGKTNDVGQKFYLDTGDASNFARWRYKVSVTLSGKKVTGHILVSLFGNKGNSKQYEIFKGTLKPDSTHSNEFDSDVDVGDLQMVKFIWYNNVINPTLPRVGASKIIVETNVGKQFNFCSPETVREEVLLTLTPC
How it was run: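 PL (1 μg/mL) plus colipase (5 μg/mL) preincubated with inhibitor 40 min at 25 °C. Then combined with TRIS buffer pH 8.0 (NaCl, 1 mM NaTDC) and labeled triacylglyceride emulsion prepared in TRIS pH 8.0 with 8 mM NaTDC, 0.3 M NaCl, 2 mM CaCl2. Fluorescence (ex 450/em 545 nm) read at 0 and 60 min, 37 °C. Six concentrations from 100 μM in 5-fold steps, duplicates; sigmoidal IC50 fit.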

[5] = target: Lipoprotein lipase (Bos taurus) (UniProt P11151); test: Compound was tested to inhibit lipoprotein lipase (LPL)
Chain of Lipoprotein lipase (Bos taurus) (P11151 whole entry, looked up): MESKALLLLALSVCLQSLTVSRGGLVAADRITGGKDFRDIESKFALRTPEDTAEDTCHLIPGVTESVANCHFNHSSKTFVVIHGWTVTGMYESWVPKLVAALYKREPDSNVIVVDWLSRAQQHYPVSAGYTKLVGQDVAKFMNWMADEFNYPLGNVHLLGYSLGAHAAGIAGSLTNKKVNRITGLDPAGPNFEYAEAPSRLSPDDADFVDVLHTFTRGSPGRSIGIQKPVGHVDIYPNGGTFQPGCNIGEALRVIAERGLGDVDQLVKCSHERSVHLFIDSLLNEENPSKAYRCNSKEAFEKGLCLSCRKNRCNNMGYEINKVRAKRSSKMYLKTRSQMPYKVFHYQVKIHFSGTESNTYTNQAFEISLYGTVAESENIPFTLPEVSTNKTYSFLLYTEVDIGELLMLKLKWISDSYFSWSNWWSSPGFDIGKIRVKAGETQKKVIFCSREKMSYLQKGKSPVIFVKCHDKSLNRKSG

Chain of Cholinesterase (P06276 whole entry): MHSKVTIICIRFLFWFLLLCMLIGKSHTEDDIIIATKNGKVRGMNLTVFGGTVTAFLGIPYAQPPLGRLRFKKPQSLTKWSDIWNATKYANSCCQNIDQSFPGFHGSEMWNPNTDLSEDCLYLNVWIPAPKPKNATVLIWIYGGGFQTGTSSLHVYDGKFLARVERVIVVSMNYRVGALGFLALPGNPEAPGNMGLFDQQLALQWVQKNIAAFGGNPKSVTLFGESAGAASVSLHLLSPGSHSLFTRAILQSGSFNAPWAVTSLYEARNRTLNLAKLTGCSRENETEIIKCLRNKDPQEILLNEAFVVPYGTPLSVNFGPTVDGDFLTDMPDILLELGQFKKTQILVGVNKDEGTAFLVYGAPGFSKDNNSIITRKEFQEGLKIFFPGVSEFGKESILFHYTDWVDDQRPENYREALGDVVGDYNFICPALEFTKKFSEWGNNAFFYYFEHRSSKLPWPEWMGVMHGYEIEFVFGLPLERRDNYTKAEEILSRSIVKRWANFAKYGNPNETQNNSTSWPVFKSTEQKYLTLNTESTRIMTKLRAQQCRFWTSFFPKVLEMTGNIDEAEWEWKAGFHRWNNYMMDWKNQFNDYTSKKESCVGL

| SMILES | pIC50 (Cholinesterase) | pIC50 (Hormone-sensitive lipase) | pIC50 (Acetylcholinesterase [1]) | IC50 (Acetylcholinesterase [2]) | pIC50 [3] | pIC50 [4] | pIC50 [5] |
| --- | --- | --- | --- | --- | --- | --- | --- |
| CSc1nc(-c2ccc(C(F)(F)F)cc2)nn1C(=O)N(C)C | 7.00 | 7.00 | 6.30 | – | – | – | – |
| CSc1nc(-c2ccc(-c3ccccc3)cc2)nn1C(=O)N(C)C | 6.64 | 5.82 | 6.25 | – | – | – | – |
| COc1ccc(-c2nc(SC)n(C(=O)N(C)C)n2)cc1 | 6.39 | 6.05 | 6.10 | – | – | – | – |
| CSc1nc(-c2ccc(OC(F)(F)F)cc2)nn1C(=O)N(C)C | 6.70 | 7.00 | 6.10 | – | – | – | – |
| CSc1nc(-c2ccc(Cl)cc2)nn1C(=O)N(C)C | > 8.00 | 7.70 | 7.00 | – | – | – | – |
| CN(C(=O)n1nc(-c2ccc(Cl)cc2)nc1SCC1CC1)c1ccccc1 | – | 7.21 | – | Non classical inhibitor | – | – | – |
| CCCCCCSc1nc(-c2ccc(C)cc2)nn1C(=O)N(C)c1ccccc1 | – | 6.15 | < 4.30 | – | – | – | – |
| CSc1nc(-c2ccc(C)cc2)nn1C(=O)N(C)C | 6.70 | 7.52 | 6.10 | – | – | – | – |
| CCOc1nn(-c2cccc(OCc3ccccc3)c2)c(=O)o1 | 6.04 | 5.96 | 6.12 | – | 4.82 | < 5.00 | < 5.00 |
| CCCCCCSc1nc(-c2ccc(Cl)cc2)nn1C(=O)N(C)c1ccccc1 | – | 6.40 | < 4.30 | – | – | – | – |
| Cc1c(C(C)C)c(=O)on1C(=O)N1CCC[C@H](C)C1 | < 4.30 | 6.77 | 4.77 | – | < 4.30 | < 4.30 | < 4.30 |
| CN(C(=O)n1nc(-c2ccc(Cl)cc2)nc1SCC(F)(F)F)c1ccccc1 | < 4.30 | 6.77 | < 4.30 | – | < 4.30 | < 4.30 | < 4.30 |
| CCCCCCSc1nc(-c2ccc(Cl)cc2)nn1C(=O)N1CCCCC1 | < 4.30 | < 4.30 | > 8.00 | – | – | – | – |
| CSc1nc(-c2ccc(C)cc2)nn1C(=O)N1CCOCC1 | 5.70 | 5.40 | < 4.30 | – | – | – | – |
| CSc1nc(-c2ccc(Cl)cc2)nn1C(=O)N(C)c1ccccc1 | – | 6.80 | 5.85 | – | – | – | – |
| O=C(N1CCCCC1)n1nc(-c2ccc(Cl)cc2)nc1SCC1CC1 | 6.05 | 6.70 | 7.00 | – | – | – | – |

| SMILES | pIC50 (Cholinesterase) | pIC50 (Hormone-sensitive lipase) | pIC50 (Acetylcholinesterase [1]) | IC50 (Acetylcholinesterase [2]) | pIC50 [3] | pIC50 [4] | pIC50 [5] |
| --- | --- | --- | --- | --- | --- | --- | --- |
| CSc1nc(-c2ccc(OC(F)(F)F)cc2)nn1C(=O)N(C)c1ccccc1 | < 4.30 | 6.60 | < 4.30 | – | < 4.30 | < 4.30 | < 4.30 |
| O=C(N1CCCCC1)n1nc(-c2ccc(Cl)cc2)nc1SCC(F)(F)F | 6.00 | 6.40 | 6.52 | – | – | – | – |
| O=C(N1CCOCC1)n1nc(-c2ccc(Cl)cc2)nc1SCC(F)(F)F | < 4.30 | 5.05 | < 4.30 | – | – | – | – |
| CCCCCCSc1nc(-c2ccc(Cl)cc2)nn1C(=O)N1CCOCC1 | < 4.30 | < 4.30 | < 4.30 | – | – | – | – |
| CCSc1nc(-c2ccc(Cl)cc2)nn1C(=O)N(C)C | 7.30 | 6.68 | 7.25 | – | – | – | – |
| Cc1ccc(-c2nc(SCC(F)(F)F)n(C(=O)N(C)C)n2)cc1 | 6.34 | 6.22 | 6.70 | – | – | – | – |
| COc1nn(-c2ccc(NC(=O)c3ccc(C(C)(C)C)cc3)cc2)c(=O)o1 | < 4.30 | 7.64 | < 4.30 | – | 5.74 | < 5.00 | 6.70 |
| CCSc1nc(-c2ccc(OC)cc2)nn1C(=O)N1CCOCC1 | 5.40 | 5.05 | < 4.30 | – | – | – | – |
| CSc1nc(-c2ccc(Cl)cc2)nn1C(=O)N1CCCCC1 | 6.05 | 7.00 | 7.59 | – | – | – | – |
| CCCSc1nc(-c2ccc(Cl)cc2)nn1C(=O)N(C)C | 7.00 | 7.22 | 6.52 | – | – | – | – |
| CSc1nc(-c2ccc(C)cc2)nn1C(=O)N(C)c1ccccc1 | – | 7.00 | 5.62 | – | – | – | – |
| CCSc1nc(-c2ccc(OC)cc2)nn1C(=O)N(C)c1ccccc1 | – | 6.52 | 5.96 | – | – | – | – |
| CCCCCCSc1nc(-c2ccc(C)cc2)nn1C(=O)N(C)C | 6.52 | < 4.30 | 6.70 | – | – | – | – |
| CSc1nc(-c2ccc(Cl)cc2)nn1C(=O)N1CCOCC1 | 4.85 | 5.70 | < 4.30 | – | – | – | – |
| CSc1nc(/C=C/c2ccccc2)nn1C(=O)N(C)C | 6.43 | < 4.30 | > 8.00 | – | – | – | – |
| CSc1nc(-c2ccc3ccccc3c2)nn1C(=O)N(C)C | 6.89 | 5.70 | 7.30 | – | – | – | – |
